Data on two compounds can be found in ChEMBL document CHEMBL5136969, “A niclosamide-tobramycin hybrid adjuvant potentiates cefiderocol against P. aeruginosa” (2021).

Values after ≈ are worked out from the molar mass of the structure shown.

What is called MIC is the lowest concentration found to suppress growth.

Assay type in all cases: functional
Experiment [1] relates to Pseudomonas aeruginosa. Kind of experiment: Antibacterial activity against Pseudomonas aeruginosa PAO1 assessed as reduction in bacterial growth after 18 hrs by microbroth dilution method. The gist of the method: (§1)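 CLSI broth microdilution. Overnight cultures were adjusted in saline to 0.5 McFarland, diluted 1:50 in Mueller-Hinton broth (MHB), and inoculated at about 5 × 10^5 CFU/mL. Agents were 2-fold serially diluted in MHB, mixed 1:1 with inoculum, and held at 37 °C for 18 h. MIC was the lowest concentration with no visible turbidity, confirmed at 590 nm.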

Experiment [2] has as its system Acinetobacter baumannii. Kind of experiment: Antibacterial activity against Acinetobacter baumannii ATCC 17978 assessed as reduction in bacterial growth after 18 hrs by microbroth dilution method. The method, boiled down:
(§2)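 CLSI microbroth dilution in MHB. Overnight cultures were adjusted to 0.5 McFarland in saline, diluted 1:50, and inoculated at about 5 × 10^5 CFU/mL. Agents were 2-fold serially diluted and incubated 18 h at 37 °C. MIC is the lowest concentration without visible turbidity, confirmed by absorbance at 590 nm. Medium with and without cells served as controls.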

Experiment [3] concerns Escherichia coli. Kind of experiment: Antibacterial activity against Escherichia coli ATCC 25922 assessed as reduction in bacterial growth after 18 hrs by microbroth dilution method. The gist of the method:
as §2
On the technique in general: Dilution methods test growth across graded concentrations, often in twofold steps.

For experiment [4], the system named is Staphylococcus aureus. The experiment can be described thus: Antibacterial activity against Staphylococcus aureus ATCC 29213 assessed as reduction in bacterial growth after 18 hrs by microbroth dilution method. The method, boiled down:
as §1

The test system of experiment [5] is Staphylococcus aureus. Kind of experiment: Antibacterial activity against methicillin-resistant Staphylococcus aureus ATCC 33592 assessed as reduction in bacterial growth after 18 hrs by microbroth dilution method. The gist of the method: (§3)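 Broth microdilution per CLSI in Mueller-Hinton broth (MHB). Overnight cultures were adjusted to 0.5 McFarland in saline, diluted 1:50 in MHB, and added at about 5 × 10^5 CFU/mL final to equal volumes of 2-fold serial dilutions of agent. Incubation was 18 h at 37 °C. MIC was the lowest concentration with no visible turbidity, confirmed by absorbance at 590 nm.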

For experiment [6], the system named is Staphylococcus epidermidis. Kind of experiment: Antibacterial activity against methicillin-resistant Staphylococcus epidermidis 61589 assessed as reduction in bacterial growth after 18 hrs by microbroth dilution method. The method, boiled down: as §3
Experiment [7] relates to Enterococcus faecalis. Kind of experiment: Antibacterial activity against Enterococcus faecalis ATCC 29212 assessed as reduction in bacterial growth after 18 hrs by microbroth dilution method. The method, boiled down: as §2
Experiment [8] concerns Enterococcus faecium. The experiment can be described thus: Antibacterial activity against Enterococcus faecium ATCC 27270 assessed as reduction in bacterial growth after 18 hrs by microbroth dilution method. The method, boiled down:
as §2

For `NC[C@H]1O[C@H](O[C@H]2[C@H](O)[C@@H](O[C@H]3O[C@H](CO)[C@@H](O)[C@H](N)[C@H]3O)[C@H](N)C[C@@H]2N)[C@H](N)C[C@@H]1O` [TOBRAMYCIN], the MIC in experiment [1] came to 0.5 µg/mL (≈ 1.07 µM); in experiment [2] it was 0.5 µg/mL (≈ 1.07 µM); in experiment [3] it was 2 µg/mL (≈ 4.28 µM); in experiment [4], 0.5 µg/mL (≈ 1.07 µM); in experiment [5], 2 µg/mL (≈ 4.28 µM); in experiment [6] it was 8 µg/mL (≈ 17.1 µM). Besides, the minimal inhibitory concentration (MIC) in experiment [7] came to 8 µg/mL (≈ 17.1 µM); in experiment [8], 16 µg/mL (≈ 34.2 µM).

With `O=C(Nc1ccc([N+](=O)[O-])cc1Cl)c1cc(Cl)ccc1O` [NICLOSAMIDE], the MIC was more than 128 µg/mL in experiment [1]; more than 128 µg/mL in experiment [2]; more than 128 µg/mL in experiment [3]; 1 µg/mL (≈ 3.06 µM) in experiment [4]; 0.25 µg/mL (≈ 0.764 µM) in experiment [5]; 1 µg/mL (≈ 3.06 µM) in experiment [6]. For the same compound, the MIC in experiment [7] and in experiment [8] was 2 µg/mL (≈ 6.11 µM) each time.
